B1: tRNA (parent)
chain: GUUCCGUUGGCGUAAUGGUAACGCGUCUCCCUCCUAAGGAGAAGACUGCGGGUUCGAGUCCCGUACGGAACG

Variants of: B1
Assay: yeast fitness, log relative to wild type (ln ratio); higher = fitter; tRNA-Arg(CCU), competitive growth, 37 C, 1 M NaCl
Method in brief: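 A combinatorial tRNA-Arg(CCU) variant library was carried on a HIS3 centromeric plasmid in BY4742 lacking the chromosomal gene, from two independent transformations. Pools grew 4 generations in SC-HIS at 30 °C, then ~6.5 generations (~26.5 h) in SC-HIS 1M NaCl at 37 °C, with three outputs per input. Variants were counted by 125 bp paired-end Illumina sequencing. Fitness is ln of each genotype's generations (OD-scaled log2 output/input frequency, inverse-variance weighted across replicates) over the wild-type's.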
In the case of G6U C27U C66A A69G A70G, the “yeast fitness (ln)” value is reported as -0.35. In the case of G1A U2G G6U C27U A43C C46U C66U A69G A70G C71U, the “yeast fitness (ln)” value is reported as -0.475. With U2G G6U C27U C46U A70U C71U the “yeast fitness (ln)” value was -0.171. With G1A U2G G6U A43C C46U C66U A70U the “yeast fitness (ln)” value was -0.275. In the case of G1A C66U A69G A70G, the “yeast fitness (ln)” value is reported as -0.176. In the case of G6A C27U C66U A69G, the “yeast fitness (ln)” value is reported as -0.0541. In the case of U2G C46U C66U A70U C71U, the “yeast fitness (ln)” value is reported as -0.28. In the case of U2C G6A C27U A43C C66U A70G, the “yeast fitness (ln)” value is reported as -0.0396. With U2G G6U A43C A70G the “yeast fitness (ln)” value was -0.173. In the case of C27U A43C C66U A70U C71U, the “yeast fitness (ln)” value is reported as -0.326. For G6A A43C C46U A69G A70U C71U, the “yeast fitness (ln)” value was -0.493. With G1A U2G G6U A43C A69G A70G the “yeast fitness (ln)” value was -0.277. With U2G A70U the “yeast fitness (ln)” value was -0.00577. With U2C G6A A43C C46U C66A A70U the “yeast fitness (ln)” value was -0.0148. In the case of G1A U2G G6A C27U A43C A69G C71U, the “yeast fitness (ln)” value is reported as -0.673. With U2G C27U A43C C46U A69G A70U the “yeast fitness (ln)” value was -0.0275. In the case of G6A A43C C46U, the “yeast fitness (ln)” value is reported as -0.143. In the case of G1A G6U C27U C66A, the “yeast fitness (ln)” value is reported as -0.254. For U2G A43C A69G C71U, the “yeast fitness (ln)” value was -0.163. In the case of G1A U2C G6A C27U A43C C46U A70U, the “yeast fitness (ln)” value is reported as -0.125. For G1A U2C C27U C46U A69G A70G, the “yeast fitness (ln)” value was -0.122. In the case of G1A U2G C66A, the “yeast fitness (ln)” value is reported as -0.0852. With C27U A43C C71U the “yeast fitness (ln)” value was -0.114. In the case of U2G G6A C27U A43C C46U A70G C71U, the “yeast fitness (ln)” value is reported as -0.201. For C27U A43C C46U C66A C71U, the “yeast fitness (ln)” value was -0.173. For G1A U2C A70U C71U, the “yeast fitness (ln)” value was -0.0394. In the case of G1A G6U A43C C66U A70G C71U, the “yeast fitness (ln)” value is reported as -0.424. For G1A C27U A43C C46U C66U A69G A70G C71U, the “yeast fitness (ln)” value was -0.347. For G1A U2G G6U C27U C66U, the “yeast fitness (ln)” value was -0.38. In the case of U2C G6U C27U A43C C46U C66A C71U, the “yeast fitness (ln)” value is reported as -0.17. With U2C G6U C27U A43C C46U C66U A70G C71U the “yeast fitness (ln)” value was -0.225. With G1A C27U C66U A69G C71U the “yeast fitness (ln)” value was -0.285. With U2G G6U A69G A70G the “yeast fitness (ln)” value was -0.171. For A43C C46U C66A, the “yeast fitness (ln)” value was -0.0152. For G1A G6U C27U, the “yeast fitness (ln)” value was -0.16. For U2C G6U A70G, the “yeast fitness (ln)” value was -0.0391. With U2C G6A C27U A43C C46U A69G A70G the “yeast fitness (ln)” value was -0.0933. In the case of U2G G6U A43C C66A C71U, the “yeast fitness (ln)” value is reported as -0.324. In the case of G6A C27U A43C A70U C71U, the “yeast fitness (ln)” value is reported as -0.322. In the case of G1A C27U A43C A69G A70G, the “yeast fitness (ln)” value is reported as -0.303. For U2G G6A C66A, the “yeast fitness (ln)” value was -0.111. For G1A U2C C46U C66U A69G A70G, the “yeast fitness (ln)” value was -0.127. In the case of G1A U2G A43C A70G, the “yeast fitness (ln)” value is reported as -0.108. For U2G G6U C27U A43C C66A A69G C71U, the “yeast fitness (ln)” value was -0.445. In the case of A43C, the “yeast fitness (ln)” value is reported as 0.000879. For G1A U2G G6U C27U A43C A70G, the “yeast fitness (ln)” value was -0.419. In the case of U2C C27U C71U, the “yeast fitness (ln)” value is reported as -0.273. In the case of G1A U2G C27U C46U C66A A70U, the “yeast fitness (ln)” value is reported as -0.138. With G1A U2G C27U A43C C66U A69G A70G C71U the “yeast fitness (ln)” value was -0.294. With G1A U2G C27U C46U A69G C71U the “yeast fitness (ln)” value was -0.206. With U2C G6U C27U C46U C66U A70U the “yeast fitness (ln)” value was -0.132. In the case of U2G C27U C46U C66U C71U, the “yeast fitness (ln)” value is reported as -0.214. With G1A U2G C27U C46U the “yeast fitness (ln)” value was -0.0532. For U2G G6U C27U C46U C66A A70U C71U, the “yeast fitness (ln)” value was -0.143. For G1A C27U C66A A70G C71U, the “yeast fitness (ln)” value was -0.346. With G1A U2G C66A A69G A70G C71U the “yeast fitness (ln)” value was -0.235. For G1A G6A C27U A43C C46U C66U, the “yeast fitness (ln)” value was -0.131. For A43C C66A, the “yeast fitness (ln)” value was -0.0164. With U2G G6U C27U A43C C46U A70G the “yeast fitness (ln)” value was -0.208. For U2C A43C C46U A70G, the “yeast fitness (ln)” value was -0.00469. With U2C G6A A69G A70G the “yeast fitness (ln)” value was -0.0526.
